pIC50: −log10 of the molar value.
What was measured:
Macrophage [1] = assay: Inhibition of nitric oxide production in lipopolysaccharide-activated ddY mouse macrophages at 3 uM relative to control; format: functional
Method in brief: (§1)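 Peritoneal macrophages from male ddY mice given 4% thioglycolate i.p. 4 days earlier, plated at 5 × 10^5 cells/well in RPMI 1640 with 5% FCS, 1 h at 37 °C; adherent cells (>95% macrophages) then cultured 20 h with 10 µg/mL LPS plus compound (1-100 µM, DMSO final 0.5%). Nitrite in medium measured by Griess reagent; % inhibition versus LPS-only control, IC50 read graphically, N = 4.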

Macrophage [2] = assay: Inhibition of nitric oxide production in lipopolysaccharide-activated ddY mouse macrophages at 10 uM relative to control; format: functional; method in brief: as §1
Macrophage [3] = assay: Inhibition of nitric oxide production in lipopolysaccharide-activated ddY mouse macrophages at 30 uM relative to control; format: functional; method in brief: as §1
Macrophage [4] = assay: Inhibition of nitric oxide production in lipopolysaccharide-activated ddY mouse macrophages at 100 uM relative to control; format: functional; method in brief: as §1
[5] = Toxicity in lipopolysaccharide-activated ddY mouse macrophages at 100 uM by MTT method; format: cell-based; settings: macrophage
Method in brief: (§2)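 Peritoneal exudate cells from male ddY mice given 4% thioglycolate i.p. 4 days earlier, plated at 5 × 10^5 cells/well in RPMI 1640 with 5% FCS, 1 h at 37 °C. Non-adherent cells washed off. Adherent macrophages exposed to 10 µg/mL LPS plus compound (DMSO, final 0.5%) for 20 h. MTT added for 4 h, formazan dissolved in 2-propanol/0.04 M HCl, read at 570 nm (ref 655 nm). N=4.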

Macrophage [6] = assay: Inhibition of nitric oxide production in lipopolysaccharide-activated ddY mouse macrophages at 1 uM relative to control; format: functional; method in brief: as §1
[7] = Toxicity in lipopolysaccharide-activated ddY mouse macrophages at 30 uM by MTT method; format: cell-based; settings: macrophage; method in brief: as §2
[8] = Toxicity in lipopolysaccharide-activated ddY mouse macrophages by MTT method; format: cell-based; settings: macrophage
Method in brief: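 Thioglycolate-elicited ddY mouse peritoneal macrophages were treated for 20 h with 10 µg/mL LPS plus compound (1-100 µM, 0.5% DMSO final). MTT (5 mg/mL in PBS) was then added for 4 h, and formazan was dissolved in 2-propanol with 0.04 M HCl. Absorbance was read at 570 nm (reference 655 nm), N = 4.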

[9] = Inhibition of NOS; method in brief: as §1

SMILES	inhibition at 3 µM (Macrophage [1])	inhibition at 10 µM (Macrophage [2])	inhibition at 30 µM (Macrophage [3])	inhibition at 100 µM (Macrophage [4])	Activity [5]	inhibition at 1 µM (Macrophage [6])	Activity [7]	Activity [8]	pIC50 [9]
CC(=O)OC[C@@]12CC[C@@]3(C)[C@H]4C(=CC[C@]3(C)[C@H]1[C@H](O)C[C@H]2C(C)C)[C@@]1(C)CCC(=O)C(C)(C)[C@@H]1C[C@@H]4O [RUBIARBONONE C]	3.7%	-2.3%	8%	90.3%	Toxic	-2.1%			
CC(C)[C@@H]1C[C@@H](O)[C@H]2[C@@]1(CO)CC[C@@]1(C)[C@H]3C(=CC[C@]21C)[C@@]1(C)CC[C@H](O)C(C)(C)[C@@H]1C[C@@H]3O [RUBIARBONOL A]	4.2%	-4.2%	2.9%	86.3%	Toxic	6.3%	Toxic		
Cc1c(O)cc2c(c1O)C(=O)c1ccc(O)cc1C2=O	7.9%	37.5%	99.5%	99.6%	Toxic	4.9%			
CC(=O)OC[C@@]12CC[C@@]3(C)[C@H]4C(=CC[C@]3(C)[C@H]1[C@H](OC(C)=O)C[C@H]2C(C)C)[C@@]1(C)CC[C@H](OC(C)=O)C(C)(C)[C@@H]1C[C@@H]4OC(C)=O	10.6%	-1.2%	0%	6.6%		5.3%			
CC(=O)O[C@@H]1C[C@]2(C)C3=CC[C@]4(C)[C@H]5[C@@H]6C[C@@H](C(C)C)[C@@]5(CC[C@@]4(C)[C@@H]3[C@@H](O)C[C@H]2C(C)(C)[C@H]1O[C@@H]1O[C@H](CO)[C@@H](O)[C@H](O)[C@H]1O)CO6 [RUBIANOSIDE I]	-0.3%	-8%	1.5%	-3.2%		5.1%			
CC(C)[C@@H]1C[C@@H](O)[C@H]2[C@@]1(CO)CC[C@@]1(C)[C@H]3C(=CC[C@]21C)[C@@]1(C)CCC(=O)C(C)(C)[C@@H]1C[C@@H]3O [RUBIARBONONE B]	-9.7%	-13.7%	16.9%	19.7%		4.3%			
COc1cc(O)cc(OC)c1C(=O)O	9.3%	7.5%	7.2%	28%		9.5%			
CC(=O)OC[C@@]12CC[C@@]3(C)[C@H]4C(=CC[C@]3(C)[C@H]1[C@H](O)C[C@H]2C(C)C)[C@@]1(C)C[C@@H](OC(C)=O)[C@H](O)C(C)(C)[C@@H]1C[C@@H]4O	21.3%	-12%	-7.9%	77.1%		20.2%		Non-toxic	
CC(=O)OC[C@@]12CC[C@@]3(C)[C@H]4C(=CC[C@]3(C)[C@H]1[C@H](O)C[C@H]2C(C)C)[C@@]1(C)C[C@@H](O)[C@H](O)C(C)(C)[C@@H]1C[C@@H]4O	5.3%	4.3%	-11.1%	76.5%		17%		Non-toxic	
COc1cc([C@H]2c3cc(O)c(OC)cc3C[C@@H](CO)[C@@H]2CO)ccc1O [ISOLARICIRESINOL]	-0.6%	0.6%	5.1%	7.5%		-0.2%			
CNC(=N)NCCC[C@H](N)C(=O)O [TILARGININE]	10.3%	15%	34.1%	63.1%		5.9%			4.24
CC(=O)OC[C@@]12CC[C@@]3(C)[C@H]4C(=CC[C@]3(C)[C@H]1[C@H](O)C[C@H]2C(C)C)[C@@]1(C)C[C@@H](O)C(=O)C(C)(C)[C@@H]1C[C@@H]4O	-1.5%	0%	-5.8%	15.4%		-1.1%			
CC(C)[C@@H]1C[C@@H](O)[C@H]2[C@@]1(CO)CC[C@@]1(C)[C@H]3C(=CC[C@]21C)[C@@]1(C)C[C@@H](O)[C@H](O)C(C)(C)[C@@H]1C[C@@H]3O [RUBIARBONOL F]	7.9%	15.4%	22%	60.4%	Toxic	9.6%			
CC(=O)OC[C@@]12CC[C@@]3(C)[C@H]4C(=CC[C@]3(C)[C@H]1[C@H](O)C[C@H]2C(C)C)[C@@]1(C)CC[C@H](O)C(C)(C)[C@@H]1C[C@@H]4O	11.1%	4.7%	-7.4%	25.5%	Toxic	5.2%			
COc1cc(C[C@H]2CO[C@H](c3ccc(O)c(OC)c3)[C@H]2CO)ccc1O [LARICIRESINOL]	3%	5.5%	-8.2%	11.9%		4%			
COc1cc(C(=O)O)ccc1O [VANILLIC ACID]	16.2%	8.2%	-3.6%	5.9%		5.9%			
COc1cc(C[C@@H](CO)[C@H](CO)Cc2ccc(O)c(OC)c2)ccc1O [(+)-SECOISOLARICIRESINOL]	-7.3%	6.5%	0.9%	-12.5%		5.9%			
CC(=O)OC[C@@]12CC[C@@]3(C)[C@H]4C(=CC[C@]3(C)[C@H]1[C@H](OC(C)=O)C[C@H]2C(C)C)[C@@]1(C)C[C@@H](OC(C)=O)[C@H](OC(C)=O)C(C)(C)[C@@H]1C[C@@H]4OC(C)=O	9.5%	18.7%	25.5%	28.4%		7.7%			
CC(=O)OC[C@@]12CC[C@@]3(C)[C@H]4C(=CC[C@]3(C)[C@H]1[C@H](OC(C)=O)C[C@H]2C(C)C)[C@@]1(C)C[C@@H](OC(C)=O)C(=O)C(C)(C)[C@@H]1C[C@@H]4OC(C)=O	7.3%	12.5%	18.7%	23%		1.7%			
CC(C)[C@@H]1C[C@@H](O)[C@H]2[C@@]1(CO)CC[C@@]1(C)[C@H]3C(=CC[C@]21C)[C@@]1(C)C[C@@H](O)C(=O)C(C)(C)[C@@H]1C[C@@H]3O	-10.3%	2.1%	1.8%	40.3%		-9.6%			

Reference: ChEMBL document CHEMBL1159387, “Absolute stereostructures of new arborinane-type triterpenoids and inhibitors of nitric oxide production from Rubia yunnanensis” (J Nat Prod, 2003)
